Source: PubChem BioAssay (several laboratories)
Only some compounds are listed: those with a hit (about 3.9% of all), similar ones and a draw of the others.
UPR XBP1 act = activators of adaptive arm of unfolded protein response (XBP1); activation, % at 20 µM; CHO-XBP1 luciferase reporter, IRE1-XBP1 UPR activation, luminescence; percent of tunicamycin response, DMSO as zero; actives 0.33% (n = 330,000);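 active = versus positive control, 20 µM dose yields 30% or more activation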
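Test system: CHO-XBP1 luciferase reporter cells | Buffer or medium: Serum-containing F12 medium, 10% FBS | Schedule: 6 h compound exposure at 37 °C, 5% CO2 | Detection: Steady-Glo luciferase glow luminescence, 10 min after reagent addition | Read-out basis: Activation, % of tunicamycin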
697 NFkB inh = inhibitors of the PMA/ionomycin-induced NF-kB reporter in 697 B cells | inhibition, % at 4 µM | 697 B-cell NF-kB luciferase reporter, 16 h | actives 0.33% (n = 330,000) | AID 435022; in the data active = inhibition above about 35%
UPR CHOP act = activators of apoptotic arm of unfolded protein response (CHOP); activation, % at 10 µM; actives 0.34% (n = 330,000); CHO-CHOP luciferase reporter, UPR activation, luminescence; percent of tunicamycin response over DMSO baseline;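 active = at 10 µM dose, activation of 40% or more, normalized to positive control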
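assay system = CHO CHOP reporter cells | amount = 500 CHO-CHOP cells per well | buffer or medium = F12 with 10% FBS | incubation = 16-18 h cell attachment, then 6 h compound exposure, 37 °C | detection = luminescence read with Steady-Glo | read-out = percent activation relative to tunicamycin control | controls = tunicamycin high control, DMSO low control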
Jurkat NFkB inh = inhibitors of the PMA/ionomycin-induced NF-kB reporter in Jurkat cells; PMA/ionomycin-induced NF-kB luciferase reporter, luminescence; inhibition, % at 4 µM; actives 0.53% (n = 330,000); AID 435003; in the data active = inhibition above about 50%
Gli-Sufu block = antagonists of Gli-Sufu signaling; Sufu-KO-LIGHT fibroblasts, Gli luciferase reporter luminescence; inhibition, % at 5 µM; actives 0.74% (n = 340,000);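 active = inhibition above about 55%, limit read from the data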
CHOP inh = inhibitors of CHOP induction in ER stress response; CHO-K1 CHOP-promoter luciferase, tunicamycin-induced, 15-18 h; inhibition, % at 10 µM; actives 3.8% (n = 220,000); AID 2732;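 active = compounds that reduced the stress-induced luciferase reporter signal by more than about 70% of percent inhibition, limit read from the data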
697 NFkB conf = lowers PMA/ionomycin-induced NF-kB signal in 697 B cells; actives 35% (n = 2,000); AID 449746; shares compounds with 697 NFkB inh; inhibition, % at 4 µM; 697 B-cell NF-kB luciferase, 16 h; in the data active = inhibition mostly above about 28%, no sharp cut-off; inactive = mostly below about 22%
A number is an active result.

Results for COc1ccc2ccc(OC)c(/C=N/n3cnnc3)c2c1 ?
UPR XBP1 act: inactive; 697 NFkB inh: inactive; UPR CHOP act: inactive; Jurkat NFkB inh: inactive; Gli-Sufu block: inactive

Results for Nc1c(C(=O)Nc2ccc(Cl)c(C(=O)O)c2)sc2nc3c(cc12)CCCC3 ?
UPR XBP1 act: inactive; 697 NFkB inh: inactive; UPR CHOP act: inactive; Jurkat NFkB inh: inactive; Gli-Sufu block: inactive

What do the screens show for `CCC(=O)Nc1ccc2oc(-c3cccc(C)c3)nc2c1`?
UPR XBP1 act: inactive; 697 NFkB inh: inactive; UPR CHOP act: inactive; Jurkat NFkB inh: inactive; Gli-Sufu block: inactive; CHOP inh: inactive; 697 NFkB conf: inactive

How did CCc1ccccc1Nc1nc(N)nc(COC(=O)c2cccn2C)n1 do in these assays?
UPR XBP1 act: inactive; 697 NFkB inh: inactive; UPR CHOP act: inactive; Jurkat NFkB inh: inactive; Gli-Sufu block: inactive; CHOP inh: inactive; 697 NFkB conf: inactive

How did COc1ccc(OC)c(S(=O)(=O)Nc2ccc(-c3ccc4nnc(C)n4n3)cc2)c1 do in these assays?
UPR XBP1 act: inactive; 697 NFkB inh: 50; UPR CHOP act: inactive; Jurkat NFkB inh: inactive; Gli-Sufu block: inactive; 697 NFkB conf: 39

Results for Cc1nnc2ccc(-c3ccc(NS(=O)(=O)c4ccccc4)cc3)nn12 ?
UPR XBP1 act: inactive; 697 NFkB inh: 38; UPR CHOP act: inactive; Jurkat NFkB inh: inactive; Gli-Sufu block: inactive; 697 NFkB conf: inactive

What do the screens show for `CC(=O)c1c[nH]c(C(=O)Nc2ccc(N3CCCCCC3)cc2)c1`?
UPR XBP1 act: inactive; 697 NFkB inh: 39.8; UPR CHOP act: inactive; Jurkat NFkB inh: inactive; Gli-Sufu block: inactive; 697 NFkB conf: inactive

Results for C=C(C)c1cccc(C(C)(C)NC(=O)Nc2ccc(OC)nc2)c1 ?
UPR XBP1 act: inactive; 697 NFkB inh: inactive; UPR CHOP act: inactive; Jurkat NFkB inh: inactive; Gli-Sufu block: inactive

How did COc1ccc(OC(=O)c2cccc(S(=O)(=O)N3CC(C)OC(C)C3)c2)cc1 (stereo not drawn) do in these assays?
UPR XBP1 act: inactive; 697 NFkB inh: inactive; UPR CHOP act: inactive; Jurkat NFkB inh: inactive; Gli-Sufu block: inactive

What do the screens show for `O=C(c1cccnc1)N1CCCC(Nc2ccc(F)cc2)C1` (stereo not drawn)?
UPR XBP1 act: inactive; 697 NFkB inh: inactive; UPR CHOP act: inactive; Jurkat NFkB inh: inactive; Gli-Sufu block: inactive

How did Fc1ccc(C(c2nnnn2Cc2ccco2)N2CCN(C3CCCCC3)CC2)cc1 (stereo not drawn) do in these assays?
UPR XBP1 act: inactive; 697 NFkB inh: 36; UPR CHOP act: inactive; Jurkat NFkB inh: inactive; Gli-Sufu block: inactive; CHOP inh: inactive; 697 NFkB conf: inactive

How did O=C(Nc1ccccc1Cl)N1CCN(c2ccc3nnc(-c4ccc(F)cc4)n3n2)CC1 do in these assays?
UPR XBP1 act: inactive; 697 NFkB inh: 36; UPR CHOP act: inactive; Jurkat NFkB inh: inactive; Gli-Sufu block: inactive; CHOP inh: inactive; 697 NFkB conf: inactive

How did COc1ccc(-n2c(-c3ccc(Br)cc3)c[n+]3c2CCc2ccccc2-3)cc1 do in these assays?
UPR XBP1 act: inactive; 697 NFkB inh: 101; UPR CHOP act: inactive; Jurkat NFkB inh: inactive; Gli-Sufu block: 86; CHOP inh: inactive; 697 NFkB conf: 47

What do the screens show for `Cn1c(=O)n(C)c2cc(NS(=O)(=O)c3ccccc3)ccc21`?
UPR XBP1 act: inactive; 697 NFkB inh: 36; UPR CHOP act: inactive; Jurkat NFkB inh: inactive; Gli-Sufu block: inactive; 697 NFkB conf: 32

Results for CC1=CC(C)(C)Nc2ccc(OC(=O)C(C)N3C(=O)c4ccccc4C3=O)cc21 (stereo not drawn) ?
UPR XBP1 act: inactive; 697 NFkB inh: 67; UPR CHOP act: inactive; Jurkat NFkB inh: inactive; Gli-Sufu block: inactive; CHOP inh: inactive; 697 NFkB conf: 55

What do the screens show for `C=CCn1c(SCC(=O)c2ccc(O)c(O)c2)nnc1-c1cccc(C)c1`?
UPR XBP1 act: inactive; 697 NFkB inh: inactive; UPR CHOP act: inactive; Jurkat NFkB inh: inactive; Gli-Sufu block: inactive

Results for O=c1cc(N2CCN(c3cccc(Cl)c3)CC2)[nH]c(=O)n1C1CCCCC1 ?
UPR XBP1 act: inactive; 697 NFkB inh: 43; UPR CHOP act: inactive; Jurkat NFkB inh: inactive; Gli-Sufu block: inactive; CHOP inh: 74; 697 NFkB conf: inactive

How did Cc1ccc(S(=O)(=O)N(CCC(=O)NCC(c2ccccc2)N(C)C)c2ccccc2)cc1 (stereo not drawn) do in these assays?
Gli-Sufu block: inactive

Results for CCC(CC)C(=O)Nc1ccc(Sc2ccc([N+](=O)[O-])cc2)cc1 ?
UPR XBP1 act: inactive; 697 NFkB inh: 37; UPR CHOP act: inactive; Jurkat NFkB inh: inactive; Gli-Sufu block: inactive; CHOP inh: inactive; 697 NFkB conf: 30

What do the screens show for `Cc1nonc1NC(=O)CSc1nc(C2CCCCC2)nc2ccccc12`?
UPR XBP1 act: inactive; 697 NFkB inh: inactive; UPR CHOP act: inactive; Jurkat NFkB inh: inactive; Gli-Sufu block: inactive; CHOP inh: inactive

How did COC(=O)c1ccccc1NC(=O)c1ccc(-c2ccc(Br)cc2)o1 do in these assays?
UPR XBP1 act: inactive; 697 NFkB inh: inactive; UPR CHOP act: inactive; Jurkat NFkB inh: inactive; Gli-Sufu block: inactive; CHOP inh: inactive; 697 NFkB conf: inactive

Results for Cc1ccc([N+](=O)[O-])cc1S(=O)(=O)Nc1cccc(S(=O)(=O)Nc2ccccc2C(=O)O)c1 ?
UPR XBP1 act: inactive; 697 NFkB inh: inactive; UPR CHOP act: inactive; Jurkat NFkB inh: inactive; Gli-Sufu block: inactive

Results for CC(C)c1cc(C(=O)NC2CCCc3c2cnn3-c2ccccc2F)no1 (stereo not drawn) ?
UPR XBP1 act: inactive; 697 NFkB inh: inactive; UPR CHOP act: inactive; Jurkat NFkB inh: inactive; Gli-Sufu block: inactive; 697 NFkB conf: inactive

Results for CC(C)C(NC(=O)CN(c1ccc2c(c1)OCCO2)S(=O)(=O)c1ccccc1)C(C)C ?
UPR XBP1 act: inactive; 697 NFkB inh: inactive; UPR CHOP act: inactive; Jurkat NFkB inh: inactive; Gli-Sufu block: inactive

Results for CC(=O)c1c(C)[nH]c(C(=O)CSc2nnc(-c3cccs3)n2Cc2ccccc2)c1C ?
UPR XBP1 act: inactive; 697 NFkB inh: inactive; UPR CHOP act: inactive; Jurkat NFkB inh: inactive; Gli-Sufu block: inactive; CHOP inh: inactive

What do the screens show for `CCOc1ccc(/C=C2\SC(=S)N(CCC(=O)Nc3cccc(C(=O)O)c3)C2=O)cc1`?
UPR XBP1 act: inactive; 697 NFkB inh: 68; UPR CHOP act: inactive; Jurkat NFkB inh: inactive; Gli-Sufu block: inactive; 697 NFkB conf: 68

What do the screens show for `COc1ccccc1NC(=O)C(C)OC(=O)CCNS(=O)(=O)c1cccc(C(F)(F)F)c1` (stereo not drawn)?
UPR XBP1 act: inactive; 697 NFkB inh: inactive; UPR CHOP act: inactive; Jurkat NFkB inh: inactive; Gli-Sufu block: inactive

How did CCOc1ccc(NC(=O)c2ccc(F)c(S(=O)(=O)N3CCN(c4ccccn4)CC3)c2)cc1 do in these assays?
UPR XBP1 act: inactive; 697 NFkB inh: inactive; UPR CHOP act: inactive; Jurkat NFkB inh: inactive; Gli-Sufu block: inactive; CHOP inh: inactive
